Tests used:
BC [1] = assay: Cytotoxicity against BC cells.; format: functional, cell-based; settings: Homo sapiens
Method in brief: (§1)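 Colorimetric cytotoxicity assay after Skehan on KB, BC and vero cell lines. Maximum concentration tested 130 µM. Ellipticine was the positive control. IC50 is reported in µM.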

Vero = assay: Cytotoxicity against vero cells.; format: functional, cell-based; settings: Chlorocebus sabaeus; method in brief: as §1
[2] = Therapeutic index (TI) determined as IC50 of vero cells to that of EC50; format: cell-based; settings: plasmodium falciparum, read-out: TI
Plasmodium falciparum = assay: Antimalarial activity against Plasmodium falciparum; format: functional, organism-based
Method in brief: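 P. falciparum K1 (multidrug-resistant), asexual erythrocytic stage kept in continuous in vitro culture; microculture radioisotope method after Desjardins. EC50 is the concentration giving 50% reduction in parasite growth, measured as [3H]hypoxanthine uptake. Artemisinin and dihydroartemisinin served as standards.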

[3] = Cytotoxicity against KB cells.; format: functional, cell-based; settings: Homo sapiens; method in brief: as §1
BC [4] = assay: Cytotoxicity against BC cells; format: functional, cell-based; settings: Homo sapiens; method in brief: as §1
KB = assay: Cytotoxicity against KB cells; format: functional, cell-based; settings: Homo sapiens; method in brief: as §1

| Compound | IC50 (BC [1]) | IC50 (Vero) | selectivity ratio [2] | EC50 (Plasmodium falciparum) | IC50 [3] | IA (BC [4]) | IA (KB) |
| --- | --- | --- | --- | --- | --- | --- | --- |
| CCCCC[C@@H]1C(=O)O[C@@H]2O[C@]3(C)CC[C@H]4[C@H](C)CC[C@@H]1[C@@]24OO3 | 11000 nM | 19000 nM | 1.6 | 11.7 nM | 11000 nM |  |  |
| CCCCCC[C@@H]1C(=O)O[C@@H]2O[C@]3(C)CC[C@H]4[C@H](C)CC[C@@H]1[C@@]24OO3 | 6200 nM | 14000 nM | 1 | 13.8 nM | 6200 nM |  |  |
| CCCCC[C@H]1C(=O)O[C@@H]2O[C@]3(C)CC[C@H]4[C@H](C)CC[C@@H]1[C@@]24OO3 |  | > 130000 nM | > 1.5 | 8.9 nM |  | Cytotoxic | Cytotoxic |
| CC1CCC2C(CSCCCCSCC3C(=O)OC4OC5(C)CCC6C(C)CCC3C46OO5)C(=O)OC3OC4(C)CCC1C32OO4 (configuration not stated) |  |  |  | 5.7 nM |  |  |  |
| C[C@@H]1CC[C@H]2[C@@H](Cc3ccc(F)cc3)C(=O)O[C@@H]3O[C@]4(C)CC[C@@H]1[C@]32OO4 |  | > 130000 nM | 1.9 | 6.7 nM |  | Cytotoxic | Cytotoxic |
| CCN(CC)C(=S)SC(CC1C(=O)O[C@@H]2O[C@]3(C)CC[C@H]4[C@H](C)CC[C@@H]1C24OO3)SC(=S)N(CC)CC (some centres not stated) | 2400 nM | 6600 nM | 3.5 | 1.9 nM | 2500 nM |  |  |
| CCC[C@@H]1C(=O)O[C@@H]2O[C@]3(C)CC[C@H]4[C@H](C)CC[C@@H]1[C@@]24OO3 |  | > 130000 nM | > 1.2 | 11 nM |  | Cytotoxic | Cytotoxic |
| CC1CCC2C(CSCCSCC3C(=O)OC4OC5(C)CCC6C(C)CCC3C46OO5)C(=O)OC3OC4(C)CCC1C32OO4 (configuration not stated) |  |  |  | 7.4 nM |  |  |  |
| CC1CCC2C(CC3(CCCCCCCC4(CC5C(=O)OC6OC7(C)CCC8C(C)CCC5C68OO7)C(=O)OC5OC6(C)CCC7C(C)CCC4C57OO6)C(=O)OC4OC5(C)CCC6C(C)CCC3C46OO5)C(=O)OC3OC4(C)CCC1C32OO4 (configuration not stated) | 9600 nM | > 42000 nM | > 2.1 | > 20 nM | 5400 nM |  |  |
| CC1CCC2C(CCC(=O)c3ccc[nH]3)C(=O)OC3OC4(C)CCC1C32OO4 (configuration not stated) |  | > 130000 nM | > 1.5 | 8.8 nM |  | Cytotoxic | Cytotoxic |
| CC1CCC2C(CSCCCCCSCC3C(=O)OC4OC5(C)CCC6C(C)CCC3C46OO5)C(=O)OC3OC4(C)CCC1C32OO4 (configuration not stated) |  |  |  | 12 nM |  |  |  |
| CC1CCC2C(CCCCCCC3(CC4C(=O)OC5OC6(C)CCC7C(C)CCC4C57OO6)C(=O)OC4OC5(C)CCC6C(C)CCC3C46OO5)C(=O)OC3OC4(C)CCC1C32OO4 (configuration not stated) | 1200 nM | 6600 nM | 2.8 | 2.4 nM | 1700 nM |  |  |
| COC(=O)C(C)(C)CC1C(=O)O[C@@H]2OC3(C)CC[C@H]4[C@H](C)CC[C@@H]1[C@@]24OO3 (single isomer, unassigned) |  | > 130000 nM | > 5 | > 26.1 nM |  | Cytotoxic | Cytotoxic |
| CCCCC1(CC2C(=O)OC3OC4(C)CCC5C(C)CCC2C35OO4)C(=O)OC2OC3(C)CCC4C(C)CCC1C24OO3 (configuration not stated) |  | > 130000 nM | > 3 | 4.3 nM |  | Cytotoxic | Cytotoxic |
| CCCC[C@H]1C(=O)O[C@@H]2O[C@]3(C)CC[C@H]4[C@H](C)CC[C@@H]1[C@@]24OO3 |  | > 130000 nM | > 1.2 | 11.3 nM |  | Cytotoxic | Cytotoxic |
| CCCCCC1(CC2C(=O)OC3OC4(C)CCC5C(C)CCC2C35OO4)C(=O)OC2OC3(C)CCC4C(C)CCC1C24OO3 (configuration not stated) | 36000 nM | 63000 nM | 1.6 | 3.9 nM | 23000 nM |  |  |
| C[C@@H]1CC[C@H]2C(CCC(=O)c3ccc[nH]3)C(=O)O[C@@H]3O[C@]4(C)CC[C@@H]1[C@]32OO4 (some centres not stated) |  | > 130000 nM | > 5.2 | 24.8 nM |  | Cytotoxic | Cytotoxic |
| CC1CCC2C(CSCCCSCC3C(=O)OC4OC5(C)CCC6C(C)CCC3C46OO5)C(=O)OC3OC4(C)CCC1C32OO4 (configuration not stated) |  |  |  | 13 nM |  |  |  |
| CC1CCC2C(CCCCCCCC3(CC4C(=O)OC5OC6(C)CCC7C(C)CCC4C57OO6)C(=O)OC4OC5(C)CCC6C(C)CCC3C46OO5)C(=O)OC3OC4(C)CCC1C32OO4 (configuration not stated) | 2000 nM | 10000 nM |  | 3.1 nM | 2800 nM |  |  |

| Compound | IC50 (BC [1]) | IC50 (Vero) | selectivity ratio [2] | EC50 (Plasmodium falciparum) | IC50 [3] | IA (BC [4]) | IA (KB) |
| --- | --- | --- | --- | --- | --- | --- | --- |
| CCCC[C@@H]1C(=O)O[C@@H]2O[C@]3(C)CC[C@H]4[C@H](C)CC[C@@H]1[C@@]24OO3 |  | > 130000 nM | > 9.4 | 13.8 nM | 54000 nM | Cytotoxic |  |
| CC1CCC2C(CC3(CCCCc4ccccc4)C(=O)OC4OC5(C)CCC6C(C)CCC3C46OO5)C(=O)OC3OC4(C)CCC1C32OO4 (configuration not stated) | 1200 nM | 2400 nM | 7.1 | 3.4 nM | 5700 nM |  |  |
| C[C@@H]1CCC2[C@H](CCCCCC[C@H]3C(=O)O[C@@H]4O[C@@]5(C)CC[C@H]6[C@H](C)CCC3[C@@]46OO5)C(=O)O[C@@H]3O[C@]4(C)CC[C@@H]1C23OO4 (some centres not stated) | 1600 nM | 10000 nM | 9.5 | 10.5 nM | 1800 nM |  |  |
| C[C@@H]1CC[C@H]2[C@@H](CCCCc3ccccc3)C(=O)O[C@@H]3O[C@]4(C)CC[C@@H]1[C@]32OO4 | 14000 nM | 16000 nM | 1.9 | 8.4 nM | 11000 nM |  |  |
| CCCCCC[C@H]1C(=O)O[C@@H]2O[C@]3(C)CC[C@H]4[C@H](C)CC[C@@H]1[C@@]24OO3 | 5700 nM | 16000 nM | 1.2 | 12.9 nM | 6200 nM |  |  |
| CC1CCC2C(CC3(Cc4ccc(F)cc4)C(=O)OC4OC5(C)CCC6C(C)CCC3C46OO5)C(=O)OC3OC4(C)CCC1C32OO4 (configuration not stated) | 7400 nM | 1100 nM | 4.8 | 2.3 nM | 7700 nM |  |  |
| C[C@@H]1CC[C@H]2C(CCC(=O)c3ccccc3)C(=O)O[C@@H]3O[C@]4(C)CC[C@@H]1C32OO4 (some centres not stated) |  | > 130000 nM | > 1 | 12.8 nM |  | Cytotoxic | Cytotoxic |
| C[C@@H]1CC[C@H]2[C@H](CCCCc3ccccc3)C(=O)O[C@@H]3O[C@]4(C)CC[C@@H]1[C@]32OO4 | 5000 nM | 13000 nM | 1.3 | 10.3 nM | 5200 nM |  |  |
| C[C@@H]1CC[C@H]2[C@@H](Cc3cccc(F)c3)C(=O)O[C@@H]3O[C@]4(C)CC[C@@H]1[C@]32OO4 |  | > 130000 nM | 6.3 | 20.7 nM |  | Cytotoxic | Cytotoxic |
| C[C@@H]1CC[C@H]2C(C[C@]3(C)C(=O)O[C@@H]4O[C@]5(C)CC[C@H]6[C@H](C)CC[C@@H]3[C@@]46OO5)C(=O)O[C@@H]3O[C@]4(C)CC[C@@H]1C32OO4 (some centres not stated) | 13000 nM | 89000 nM | 8.9 | 1 nM | 23000 nM |  |  |
| C[C@@H]1CC[C@H]2[C@H](CCCCCCC[C@@H]3C(=O)O[C@@H]4O[C@@]5(C)CC[C@H]6[C@H](C)CC[C@@H]3[C@@]46OO5)C(=O)O[C@@H]3O[C@@]4(C)CC[C@@H]1[C@]32OO4 | 1100 nM | 4900 nM |  | 1.1 nM | 1100 nM |  |  |
| C[C@@H]1CC[C@H]2[C@H](Cc3ccc(F)cc3)C(=O)O[C@@H]3O[C@]4(C)CC[C@@H]1[C@]32OO4 | 41000 nM | 120000 nM | 9.3 | 12.9 nM | 35000 nM |  |  |
| C[C@@H]1CC[C@H]2[C@H](Cc3cccc(F)c3)C(=O)O[C@@H]3O[C@]4(C)CC[C@@H]1[C@]32OO4 | 41000 nM | > 130000 nM | 7.1 | 18.2 nM | 44000 nM |  |  |
| CCCC1(CC2C(=O)OC3OC4(C)CCC5C(C)CCC2C35OO4)C(=O)OC2OC3(C)CCC4C(C)CCC1C24OO3 (configuration not stated) |  | > 130000 nM | > 3 | 4.4 nM |  | Cytotoxic | Cytotoxic |
| C[C@@H]1CCC2[C@H](CCCCCC[C@@H]3C(=O)O[C@@H]4O[C@@]5(C)CC[C@H]6[C@H](C)CCC3[C@@]46OO5)C(=O)O[C@@H]3O[C@]4(C)CC[C@@H]1C23OO4 (some centres not stated) | 1600 nM | 10000 nM | 7.1 | 1.4 nM | 2300 nM |  |  |
| CC1CCC2C(CC3(Cc4cccc(F)c4)C(=O)OC4OC5(C)CCC6C(C)CCC3C46OO5)C(=O)OC3OC4(C)CCC1C32OO4 (configuration not stated) | 3500 nM | 5500 nM | 2.6 | 2.1 nM | 4000 nM |  |  |
| C[C@@H]1CC[C@H]2[C@H](CCCCCCC[C@H]3C(=O)O[C@@H]4O[C@@]5(C)CC[C@H]6[C@H](C)CC[C@@H]3[C@@]46OO5)C(=O)O[C@@H]3O[C@@]4(C)CC[C@@H]1[C@]32OO4 | 360 nM | 2800 nM | 3.1 | 0.91 nM | 760 nM |  |  |
| CC1CCC2C(CC3(CCCCCCC4(CC5C(=O)OC6OC7(C)CCC8C(C)CCC5C68OO7)C(=O)OC5OC6(C)CCC7C(C)CCC4C57OO6)C(=O)OC4OC5(C)CCC6C(C)CCC3C46OO5)C(=O)OC3OC4(C)CCC1C32OO4 (configuration not stated) | 2800 nM | 9200 nM | 1.6 | 5.8 nM | 2000 nM |  |  |
